Measurements reported in ChEMBL document CHEMBL4145462, “Nitrogen-containing ecdysteroid derivatives vs. multi-drug resistance in cancer: Preparation and antitumor activity of oximes, oxime ethers and a lactam” (Eur J Med Chem, 2018).

Experiments:
[1] = Synergistic cytotoxicity against mouse L5178 cells assessed as combination index at ED75 using 75:1 test compound to doxorubicin ratio after 48 hrs by MTT-based checkerboard microplate method; assay type: functional
How it was run: (§1)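 Checkerboard microplate combinations of compound with doxorubicin at constant molar ratios. 5 × 10^4 cells/well in McCoy's 5A, 48 h at 37°C, 5% CO2. MTT added to 0.5 mg/mL final for 4 h, SDS/HCl overnight, OD read at 540 and 630 nm. Combination indices derived per ratio for 50%, 75% and 90% growth inhibition by median-effect analysis.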

[2] = Synergistic cytotoxicity against mouse L5178 cells assessed as combination index at ED90 using 37.5:1 test compound to doxorubicin ratio after 48 hrs by MTT-based checkerboard microplate method; assay type: functional; how it was run: as §1
[3] = Synergistic cytotoxicity against mouse L5178 cells expressing human ABCB1 assessed as combination index at ED75 using 60:1 test compound to doxorubicin ratio after 48 hrs by MTT-based checkerboard microplate method; assay type: functional; how it was run: as §1
[4] = Synergistic cytotoxicity against mouse L5178 cells assessed as combination index at ED90 using 75:1 test compound to doxorubicin ratio after 48 hrs by MTT-based checkerboard microplate method; assay type: functional; how it was run: as §1
[5] = Synergistic cytotoxicity against mouse L5178 cells assessed as combination index at ED75 using 37.5:1 test compound to doxorubicin ratio after 48 hrs by MTT-based checkerboard microplate method; assay type: functional; how it was run: as §1
HeLa = test: Antiproliferative activity against human HeLa cells after 72 hrs by MTT assay; assay type: functional, cell-based
How it was run: (§2)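 Cells grown in MEM with 10% FCS, 1% non-essential amino acids and 1% penicillin-streptomycin. Seeded at 5000 cells/well, exposed to 0.1–30.0 µM compound for 72 h. MTT (5 mg/ml solution) was then added for 4 h, formazan dissolved in DMSO, and absorbance read at 545 nm. Cisplatin served as positive control. IC50 came from sigmoidal dose–response fits (log inhibitor vs normalized response, variable slope).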

[6] = Synergistic cytotoxicity against mouse L5178 cells expressing human ABCB1 assessed as combination index at ED90 using 15:1 test compound to doxorubicin ratio after 48 hrs by MTT-based checkerboard microplate method; assay type: functional; how it was run: as §1
[7] = Synergistic cytotoxicity against mouse L5178 cells expressing human ABCB1 assessed as combination index at ED90 using 60:1 test compound to doxorubicin ratio after 48 hrs by MTT-based checkerboard microplate method; assay type: functional; how it was run: as §1
MDA-MB-231 = test: Antiproliferative activity against human MDA-MB-231 cells after 72 hrs by MTT assay; assay type: functional, cell-based; details: MDA-MB-231, 72 h; how it was run: as §2
[8] = Synergistic cytotoxicity against mouse L5178 cells assessed as combination index at ED50 using 37.5:1 test compound to doxorubicin ratio after 48 hrs by MTT-based checkerboard microplate method; assay type: functional; how it was run: as §1
[9] = Synergistic cytotoxicity against mouse L5178 cells assessed as combination index at ED90 using 600:1 test compound to doxorubicin ratio after 48 hrs by MTT-based checkerboard microplate method; assay type: functional; how it was run: as §1
[10] = Synergistic cytotoxicity against mouse L5178 cells assessed as combination index at ED50 using 150:1 test compound to doxorubicin ratio after 48 hrs by MTT-based checkerboard microplate method; assay type: functional; how it was run: as §1
[11] = Synergistic cytotoxicity against mouse L5178 cells assessed as combination index at ED75 using 600:1 test compound to doxorubicin ratio after 48 hrs by MTT-based checkerboard microplate method; assay type: functional; how it was run: as §1
ABCB1 (P-glycoprotein) [12] = target: T1, ABCB1 (P-glycoprotein) (Homo sapiens, UniProt P08183); test: Inhibition of human ABCB1 expressed in mouse L5178 cells assessed as increase in rhodamine-123 accumulation at 20 uM after 10 mins by flow cytometric analysis relative to control; assay type: cell-based; details: mouse L5178 cells expressing human ABCB1, probe rhodamine-123
T1 sequence (P08183 whole entry): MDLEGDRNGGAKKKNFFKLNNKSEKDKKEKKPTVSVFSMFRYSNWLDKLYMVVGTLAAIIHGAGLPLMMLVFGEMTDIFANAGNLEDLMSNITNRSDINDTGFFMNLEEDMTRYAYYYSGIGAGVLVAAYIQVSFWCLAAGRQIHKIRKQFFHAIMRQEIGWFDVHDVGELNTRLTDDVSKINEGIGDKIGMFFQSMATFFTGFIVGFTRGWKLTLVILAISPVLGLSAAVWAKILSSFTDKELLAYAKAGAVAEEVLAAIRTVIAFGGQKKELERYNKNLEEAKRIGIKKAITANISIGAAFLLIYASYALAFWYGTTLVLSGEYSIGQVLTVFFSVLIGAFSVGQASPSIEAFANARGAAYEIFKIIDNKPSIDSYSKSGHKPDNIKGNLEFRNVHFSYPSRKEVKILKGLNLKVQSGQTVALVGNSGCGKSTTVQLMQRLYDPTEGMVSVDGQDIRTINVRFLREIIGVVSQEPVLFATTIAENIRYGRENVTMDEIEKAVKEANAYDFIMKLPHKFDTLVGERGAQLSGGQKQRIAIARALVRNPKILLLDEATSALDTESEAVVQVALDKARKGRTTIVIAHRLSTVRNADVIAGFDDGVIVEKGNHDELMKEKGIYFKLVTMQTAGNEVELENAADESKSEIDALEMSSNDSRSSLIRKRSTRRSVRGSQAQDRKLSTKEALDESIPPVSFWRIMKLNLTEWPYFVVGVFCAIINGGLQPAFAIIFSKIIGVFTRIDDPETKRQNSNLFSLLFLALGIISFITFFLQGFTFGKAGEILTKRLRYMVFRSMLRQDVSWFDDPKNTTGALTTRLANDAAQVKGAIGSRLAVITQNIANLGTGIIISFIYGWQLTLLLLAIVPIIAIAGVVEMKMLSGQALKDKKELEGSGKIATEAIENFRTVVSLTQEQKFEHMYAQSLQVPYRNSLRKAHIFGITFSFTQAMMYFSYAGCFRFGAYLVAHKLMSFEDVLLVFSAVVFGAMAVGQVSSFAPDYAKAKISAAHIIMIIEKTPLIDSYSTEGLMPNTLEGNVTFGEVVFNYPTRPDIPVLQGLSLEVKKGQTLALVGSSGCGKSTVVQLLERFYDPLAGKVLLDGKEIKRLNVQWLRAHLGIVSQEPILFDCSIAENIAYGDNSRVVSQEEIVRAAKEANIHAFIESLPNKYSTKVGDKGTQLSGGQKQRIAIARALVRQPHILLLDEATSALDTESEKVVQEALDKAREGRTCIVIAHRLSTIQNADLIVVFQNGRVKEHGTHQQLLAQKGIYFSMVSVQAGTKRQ
How it was run: (§3)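 Cells at 2 × 10^6/mL were preincubated 10 min with compound. Rhodamine 123 then added to 5.2 µM final, 20 min at 37 °C. Cells washed twice in PBS, resuspended and read by flow cytometry. Percent inhibition was scaled between MDR-cell accumulation (0%) and parental L5178 accumulation (100%). Controls: 100 nM tariquidar (positive) and 2% DMSO (negative).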

[13] = Synergistic cytotoxicity against mouse L5178 cells assessed as combination index at ED90 using 300:1 test compound to doxorubicin ratio after 48 hrs by MTT-based checkerboard microplate method; assay type: functional; how it was run: as §1
[14] = Synergistic cytotoxicity against mouse L5178 cells expressing human ABCB1 assessed as combination index at ED50 using 30:1 test compound to doxorubicin ratio after 48 hrs by MTT-based checkerboard microplate method; assay type: functional; how it was run: as §1
ABCB1 (P-glycoprotein) [15] = target: T1, ABCB1 (P-glycoprotein); test: Inhibition of human ABCB1 expressed in mouse L5178 cells assessed as increase in rhodamine-123 accumulation at 2 uM after 10 mins by flow cytometric analysis relative to control; assay type: cell-based; details: mouse L5178 cells expressing human ABCB1, probe rhodamine-123; how it was run: as §3
[16] = Synergistic cytotoxicity against mouse L5178 cells assessed as combination index at ED50 using 75:1 test compound to doxorubicin ratio after 48 hrs by MTT-based checkerboard microplate method; assay type: functional; how it was run: as §1
[17] = Synergistic cytotoxicity against mouse L5178 cells assessed as combination index at ED90 using 150:1 test compound to doxorubicin ratio after 48 hrs by MTT-based checkerboard microplate method; assay type: functional; how it was run: as §1
[18] = Synergistic cytotoxicity against mouse L5178 cells assessed as combination index at ED75 using 150:1 test compound to doxorubicin ratio after 48 hrs by MTT-based checkerboard microplate method; assay type: functional; how it was run: as §1
[19] = Synergistic cytotoxicity against mouse L5178 cells expressing human ABCB1 assessed as combination index at ED50 using 60:1 test compound to doxorubicin ratio after 48 hrs by MTT-based checkerboard microplate method; assay type: functional; how it was run: as §1
[20] = Cytotoxicity against mouse L5178 cells expressing human ABCB1 after 48 hrs by MTT assay; assay type: functional, cell-based; details: L5178, 48 h
How it was run: (§4)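 Parental mouse lymphoma L5178 and the MDR line made by pHa MDR1/A retrovirus transfection, selected with 60 µg/L colchicine. Grown in McCoy's 5A with horse serum at 37°C, 5% CO2. 5 x 10^4 cells/well, serial compound dilutions, 48 h. MTT added to 0.5 mg/mL final for 4 h, then 10% SDS in 0.01 M HCl overnight, OD read at 540 and 630 nm. IC50 taken as median cytotoxic activity (Dm) from control lanes of checkerboard plates, n=2.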

[21] = Cytotoxicity against mouse L5178 cells after 48 hrs by MTT assay; assay type: functional, cell-based; details: L5178, 48 h; how it was run: as §4
[22] = Synergistic cytotoxicity against mouse L5178 cells expressing human ABCB1 assessed as combination index at ED50 using 15:1 test compound to doxorubicin ratio after 48 hrs by MTT-based checkerboard microplate method; assay type: functional; how it was run: as §1
[23] = Synergistic cytotoxicity against mouse L5178 cells assessed as combination index at ED75 using 300:1 test compound to doxorubicin ratio after 48 hrs by MTT-based checkerboard microplate method; assay type: functional; how it was run: as §1
[24] = Synergistic cytotoxicity against mouse L5178 cells assessed as combination index at ED50 using 600:1 test compound to doxorubicin ratio after 48 hrs by MTT-based checkerboard microplate method; assay type: functional; how it was run: as §1
[25] = Synergistic cytotoxicity against mouse L5178 cells expressing human ABCB1 assessed as combination index at ED90 using 30:1 test compound to doxorubicin ratio after 48 hrs by MTT-based checkerboard microplate method; assay type: functional; how it was run: as §1
[26] = Synergistic cytotoxicity against mouse L5178 cells assessed as combination index at ED50 using 300:1 test compound to doxorubicin ratio after 48 hrs by MTT-based checkerboard microplate method; assay type: functional; how it was run: as §1
SiHa = test: Antiproliferative activity against human SiHa cells after 72 hrs by MTT assay; assay type: functional, cell-based; how it was run: as §2
[27] = Synergistic cytotoxicity against mouse L5178 cells expressing human ABCB1 assessed as combination index at ED75 using 30:1 test compound to doxorubicin ratio after 48 hrs by MTT-based checkerboard microplate method; assay type: functional; how it was run: as §1
[28] = Synergistic cytotoxicity against mouse L5178 cells expressing human ABCB1 assessed as combination index at ED75 using 15:1 test compound to doxorubicin ratio after 48 hrs by MTT-based checkerboard microplate method; assay type: functional; how it was run: as §1
MCF7 = test: Antiproliferative activity against human MCF7 cells after 72 hrs by MTT assay; assay type: functional, cell-based; details: MCF7, 72 h; how it was run: as §2

With `C=CCO/N=C1\C=C2[C@H](CC[C@]3(C)[C@@H]([C@@]4(C)OC(C)(C)O[C@@H]4CCC(C)(C)O)CC[C@@]23O)[C@@]2(C)C[C@@H]3OC(C)(C)O[C@@H]3C[C@@H]12` the CI [1] was 1.27, the CI [2] was 0.89 and the CI [3] was 0.26. The CI [4] was 1.27, the CI [5] was 1.28 and the IC50 (HeLa) was 15.6 µM. It also gave a CI [6] of 0.13, a CI [7] of 0.31 and an IC50 (MDA-MB-231) of 21.4 µM. It also gave a CI [8] of 1.95, a CI [9] of 1.05 and a CI [10] of 1.03. It also gave a CI [11] of 1.08, an inhibition at 10 min, 20 µM (ABCB1 (P-glycoprotein) [12]) of 89.4% and a CI [13] of 1.11. For the same compound, the CI [14] was 0.17, the inhibition at 10 min, 2 µM (ABCB1 (P-glycoprotein) [15]) was 21% and the CI [16] was 1.35. For the same compound, the CI [17] was 0.69, the CI [18] was 0.81 and the CI [19] was 0.24. The IC50 [20] was 51.9 µM, the IC50 [21] was 31.5 µM and the CI [22] was 0.17. For the same compound, the CI [23] was 1.12, the CI [24] was 1.19 and the CI [25] was 0.21. The CI [26] was 1.22, the IC50 (SiHa) was 25.5 µM and the CI [27] was 0.18. For the same compound, the CI [28] was 0.13 and the IC50 (MCF7) was 13.6 µM.
`CC(C)(O)CC[C@H]1OC(C)(C)O[C@]1(C)[C@H]1CC=C2C3=C/C(=N\O)[C@@H]4C[C@H]5OC(C)(C)O[C@H]5C[C@]4(C)[C@H]3CC[C@@]21C` gave a CI [3] of 0.29, a CI [6] of 0.12 and a CI [7] of 0.27. It also gave a CI [9] of 1.13, a CI [10] of 0.8 and a CI [11] of 1.11. The inhibition at 10 min, 20 µM (ABCB1 (P-glycoprotein) [12]) was 83%, the CI [13] was 1.04 and the CI [14] was 0.25. For the same compound, the inhibition at 10 min, 2 µM (ABCB1 (P-glycoprotein) [15]) was 10.6%, the CI [17] was 0.78 and the CI [18] was 0.79. The CI [19] was 0.34, the IC50 [20] was 24.6 µM and the IC50 [21] was 20.9 µM. For the same compound, the CI [22] was 0.26, the CI [23] was 1.11 and the CI [24] was 1.1. The CI [25] was 0.16, the CI [26] was 1.18 and the CI [27] was 0.19. It also gave a CI [28] of 0.16.
`CC(C)(O)CC[C@H]1OC(C)(C)O[C@]1(C)[C@H]1CC=C2C3=C/C(=N/O)[C@@H]4C[C@H]5OC(C)(C)O[C@H]5C[C@]4(C)[C@H]3CC[C@@]21C` showed a CI [3] of 0.34, a CI [6] of 0.27 and a CI [7] of 0.28. It also gave a CI [9] of 0.91, a CI [10] of 0.98 and a CI [11] of 0.94. It also gave an inhibition at 10 min, 20 µM (ABCB1 (P-glycoprotein) [12]) of 81.1%, a CI [13] of 1.25 and a CI [14] of 0.32. It also gave an inhibition at 10 min, 2 µM (ABCB1 (P-glycoprotein) [15]) of 7.15%, a CI [17] of 0.61 and a CI [18] of 0.76. It also gave a CI [19] of 0.42, an IC50 [20] of 28.4 µM and an IC50 [21] of 34.2 µM. For the same compound, the CI [22] was 0.98, the CI [23] was 1.17 and the CI [24] was 1.01. For the same compound, the CI [25] was 0.2, the CI [26] was 1.14 and the CI [27] was 0.25. For the same compound, the CI [28] was 0.25.
